# Source: PubChem BioAssay (Sanford-Burnham Center for Chemical Genomics)
# SENP1 FRET inh = human SENP1 catalytic domain inhibitors, primary screen, biochemical, FRET, uHTS | recombinant SENP1 catalytic domain, CyPet-SUMO1-YPet FRET cleavage | inhibition, % at 10 µM | 360,000 tested, 0.21% active;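 active = inhibition at least 30% at 10 µM, raw YFP signal under a set limit, fluorescence ratio 0.5 to 1.5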;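 note: 0% = enzyme with DMSO and 100% = no enzyme wells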
#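 system = hSENP1 catalytic domain, recombinant | reagent = SFCypet-SUMO1-SFYpet substrate at 25 nM | doses = one dose per compound, 10 µM, 0.5% DMSO | incubation = enzyme reaction for 50 min at room temperature, dark | measured by = FRET, CFP and YFP emission | controls = no-enzyme low, enzyme-DMSO high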
# SENP8 block-1 = human SENP8 protease inhibitors, primary screen, biochemical, fluorescence, Nedd8 protein substrate, uHTS; Sentrin-specific protease 8 (Homo sapiens), Q96LD8; recombinant SENP8; inhibition, % at 20 µM; 360,000 tested, 0.64% active; in the data active = inhibition mostly above about 40%, no sharp cut-off; inactive = mostly below about 27%
# Target sequence (Q96LD8 whole entry, looked up): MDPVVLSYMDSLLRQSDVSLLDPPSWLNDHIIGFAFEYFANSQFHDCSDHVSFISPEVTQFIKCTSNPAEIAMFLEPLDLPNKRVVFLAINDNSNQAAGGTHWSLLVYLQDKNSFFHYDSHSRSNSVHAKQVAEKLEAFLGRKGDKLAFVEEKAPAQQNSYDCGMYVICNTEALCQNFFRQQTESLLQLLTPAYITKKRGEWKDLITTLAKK
# SENP8 block-2 = SENP8 protease inhibitors, primary screen, biochemical, luminescence. Sentrin-specific protease 8 (Homo sapiens), Q96LD8. 330,000 tested, 1.2% active. purified SENP8, Z-RLRGG-aminoluciferin cleavage. inhibition, % at 10 µM. AID 2540, 2010; in the data active = inhibition above about 50%
# Apaf-1 inh = inhibitors of human Apaf-1 apoptosome, primary screen, biochemical, DEVD-Rh110 fluorescence, uHTS; 330,000 tested, 0.71% active; reconstituted apoptosome caspase-3 activity; AID 489030, 2010; inhibition, % at 20 µM; Apoptotic protease-activating factor 1 (Homo sapiens), O14727; active = inhibition of at least 40% at 20 µM;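 note: plate controls were DMSO wells for no effect and DEVD-CHO caspase inhibitor wells for full effect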
#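 System – cell-free apoptosome with Apaf-1, procaspase-3 and caspase-9 · Buffer or medium – pH 7.5 Hepes buffer with CHAPS, BSA, DTT · Also added – cytochrome c with DEVD-Rh110 · Times – 30 min compound preincubation, 50 min activation, room temperature · Technique – Rh110 fluorescence intensity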
# SENP7 inh = SENP7 protease inhibitors, primary screen, biochemical, luminescence, uHTS. Sentrin-specific protease 7 (Homo sapiens), Q9BQF6. recombinant SENP7, Z-RLRGG-aminoluciferin luminescence, 40 min. inhibition, % at 5 µM. 330,000 tested, 1.5% active. AID 434973, 2010;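 active = inhibition above about 50% at the single test dose, limit read from the data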;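 note: plate controls were DMSO with enzyme for no effect and no enzyme buffer wells for full effect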
# Target sequence (Q9BQF6 706-1050 limits assumed): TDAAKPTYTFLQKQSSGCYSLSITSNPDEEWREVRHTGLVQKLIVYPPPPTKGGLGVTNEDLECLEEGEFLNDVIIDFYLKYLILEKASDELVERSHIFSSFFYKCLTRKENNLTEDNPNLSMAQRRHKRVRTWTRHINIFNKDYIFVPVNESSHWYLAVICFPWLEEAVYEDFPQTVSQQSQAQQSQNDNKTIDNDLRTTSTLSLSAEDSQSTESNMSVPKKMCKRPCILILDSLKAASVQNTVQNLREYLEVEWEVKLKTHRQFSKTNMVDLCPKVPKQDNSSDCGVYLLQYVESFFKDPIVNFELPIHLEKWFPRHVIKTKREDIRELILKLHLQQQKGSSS
# SENP6 block = SENP6 protease inhibitors, primary screen, biochemical, luminescence, uHTS; Recombinant SENP6 catalytic domain, aminoluciferin luminescence; 330,000 tested, 1.8% active; inhibition, % at 10 µM;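 active = inhibition above about 50% at the single tested dose, limit read from the data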;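 note: plate controls were DMSO wells with enzyme for no effect and DMSO wells lacking enzyme for full effect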
# SENP8 conf = SENP8 protease inhibitors, retest, confirmation, biochemical, luminescence, single concentration; Recombinant SENP8, Z-RLRGG-aminoluciferin luminescence, 60 min; 6,200 tested, 40% active; shares compounds with SENP7 inh; AID 488912, 2010; inhibition, % at 12.5 µM;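 active = mean inhibition across replicates above about 50%, limit read from the data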
# SENP6 confirm = SENP6 protease inhibitors, confirmation, biochemical, luminescence, single concentration; shares compounds with SENP7 inh; recombinant SENP6, Z-RLRGG-aminoluciferin luminescence; inhibition, % at 12.5 µM; 6,200 tested, 58% active
# SENP7 confirm = SENP7 protease inhibitors, retest, confirmation, biochemical, luminescence, single concentration | shares compounds with SENP7 inh | inhibition, % at 12.5 µM | recombinant SENP7, Z-RLRGG-aminoluciferin luminescence, 40 min | AID 488917, 2010 | 6,200 tested, 69% active
# Casp3 select = caspase-3 protease inhibitors, confirmation, selectivity assay for SENP inhibitor project, biochemical, single concentration | shares compounds with SENP7 inh | purified caspase-3, Z-DEVD-aminoluciferin luminescence, 60 min | inhibition, % at 12.5 µM | 6,200 tested, 60% active;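 active = mean inhibition above about 50%, limit read from the data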;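 note: plate controls were enzyme with DMSO for no effect and wells without caspase-3 for full effect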
# SENP luc ctr = luminescence interference (SENP counter-screen); 6,200 tested, 39% active; inhibition, % at 12.5 µM; Pre-incubated SENP8/Z-RLRGG-aminoluciferin, luciferase luminescence interference; shares compounds with SENP7 inh; AID 488919;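 active = mean inhibition above about 50% when retested at one dose, limit read from the data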;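 note: plate controls were DMSO wells with completed reaction for no effect and substrate without enzyme for full effect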
# Numbers without * were called inactive; / = not tested or not shown. The list is not random: actives were taken first. Their share in the collection is about 2.9%.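 Rule for the calls, unless noted: active = mean inhibition above about 50% in the one-dose retest (limit read from the data); inactive = the rest.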
SMILES,SENP1 FRET inh,SENP8 block-1,SENP8 block-2,Apaf-1 inh,SENP7 inh,SENP6 block,SENP8 conf,SENP6 confirm,SENP7 confirm,Casp3 select,SENP luc ctr
CCOCC(=O)Nc1cc(C(=O)Nc2cc(C)cc(C)c2)ccc1Cl,/,/,79*,-4,93*,-32,83*,54*,90*,89*,47
COc1ccc2c(c1)c(C(C)=O)c(C)n2-c1ccccc1OC,1,-29,-4,5,-8,-4,/,/,/,/,/
Cc1ccsc1C1NC(=O)c2c(sc3c2CCCC3)N1 (centres undefined),-20,-241,48,2,54*,74*,32,68*,82*,53*,22
O=C(COC(=O)CCC(=O)c1cccs1)NCCc1ccccc1,1,-14,-4,1,6,2,/,/,/,/,/
O=c1c2ccccc2nc(-c2ccco2)n1Cc1ccccc1,0,8,63*,-16,69*,77*,79*,76*,89*,78*,77*
NC(=O)c1ccccc1NC(=O)/C=C/c1c(Cl)cccc1Cl,1,3,-7,12,45,53*,-14,-8,86*,42,4
COC(=O)c1cc2c(=O)c3ccccc3oc2nc1/C=C/N(C)C,-21,-206,/,/,/,/,/,/,/,/,/
CC(=O)NCCNc1nc(NCC2CC2)nc2cc(-c3ccccc3)sc12,2,-201,/,/,/,/,/,/,/,/,/
COc1ccc(C(=O)/C=C/C(=O)N(CC(=O)NC2CCCCC2)Cc2ccccc2)c(O)c1,3,5,/,/,/,/,/,/,/,/,/
CCOC(=O)c1cnc(SCC(=O)c2ccccc2)nc1N,-1,12,56*,-6,78*,81*,14,23,28,26,31
Fc1ccccc1CNc1ncnc2sccc12,-29,-4,-6,8,0,87*,-6,-5,-12,0,4
COc1ccc(/C=N/Nc2nncc3ccccc23)c(OC)c1,0,17,64*,5,78*,77*,15,73*,43,34,4
COc1ccccc1OCC(=O)Nc1ccccn1,1,2,78*,-12,86*,82*,78*,74*,94*,93*,81*
C[C@@H]1CN([C@H](C)CO)C(=O)CCCn2cc(nn2)CO[C@H]1CN(C)C(=O)c1ccncc1,1,28,/,/,/,/,/,/,/,/,/
C=CCc1ccc(OCc2ccc(C(=O)O)o2)c(OC)c1,0,8,64*,-3,63*,79*,76*,76*,94*,16,80*
CN(C)CCCN(C(=O)c1ccc(Br)s1)c1nc2cc3c(cc2s1)OCCO3,-69,-15,-8,26,2,1,/,/,/,/,/
CCOc1ccc(CCN2C(=S)N([C@@H](Cc3ccc(O)cc3)CN3CCC[C@@H]3CN3C(=S)NC[C@@H]3CC(C)C)C[C@@H]2CC(C)C)cc1,0,15,/,/,/,/,/,/,/,/,/
N#Cc1cnc2sc3ccccc3n2c1=N,-25,-179,93*,-1,79*,94*,95*,96*,100*,97*,94*
COc1ccc(Cl)cc1S(=O)(=O)NCCCn1ccnc1,1,17,-4,-3,0,53*,2,-3,-2,-3,-4
COc1cc(OC)cc(C(=O)Nc2cccc(C(C)=O)c2)c1,1,21,39,8,68*,65*,58*,53*,82*,78*,63*
CCCCNC(=O)C1c2ccccc2OCC(=O)N1Cc1cccnc1 (centres undefined),1,3,/,/,/,/,/,/,/,/,/
COc1cccc(NC(=O)c2ccccc2)c1,2,13,36,-1,51*,47,48,44,77*,73*,51*
NC(=O)C1CCN(c2nc3ccccc3nc2NS(=O)(=O)c2ccc(Br)cc2)CC1,-82,-206,-2,3,-11,-7,/,/,/,/,/
Cc1ccc(/C=C/c2nnc(-c3ccc(C)cc3)o2)cc1,0,-284,7,9,7,31,/,/,/,/,/
O=C(Nc1cccc(-c2ccc(N3CCCCC3)nn2)c1)c1ccco1,-1,-11,54*,13,73*,76*,77*,74*,91*,75*,72*
SMILES,SENP1 FRET inh,SENP8 block-1,SENP8 block-2,Apaf-1 inh,SENP7 inh,SENP6 block,SENP8 conf,SENP6 confirm,SENP7 confirm,Casp3 select,SENP luc ctr
COc1ccccc1/C=C/C=N/Nc1cccc(C(=O)O)c1,-23,-167,95*,-2,87*,98*,99*,100*,102*,80*,98*
CCc1nc2ccc(C(=O)Nc3ccc4c(c3)OCC(=O)N4)cn2c1N(C)Cc1nccn1C,-12,-2,/,/,/,/,/,/,/,/,/
COc1ccccc1-c1nc(-c2ccc(Br)o2)no1,1,0,78*,10,78*,83*,5,59*,55*,42,65*
O=C(Nc1ccc(Nc2ccccc2)cc1)c1ccccc1,/,/,-3,-5,-16,1,/,/,/,/,/
Cc1cc(C(=O)CSc2ccccc2)cc(C)c1O,-1,9,24,3,11,45,/,/,/,/,/
CCCCNC(=O)CSc1nc(CCC)nc2ccccc12,1,10,0,-1,2,-10,/,/,/,/,/
Cc1ccc(-c2nc3ccccc3s2)cc1NC(=S)NC(=O)c1ccccc1,1,-261,13,5,-4,18,/,/,/,/,/
CCOC(=O)c1ccc(NC(=O)N2CCc3ccccc32)cc1,2,17,77*,5,96*,91*,-13,81*,95*,76*,23
